pEC50: −log10 of the molar value.
Columns and labels:
[1] = Cytotoxicity against MDBK cells by MTT assay; assay type: cell-based, Bos taurus; details: cattle
[2] = system: Bovine viral diarrhea virus 1; experiment: Antiviral activity against Bovine viral diarrhea virus infected in MDBK cells assessed as reduction in viral yield after 3 days by neutral-red staining-based microscopic analysis; assay type: functional, organism-based; details: Bovine viral diarrhea virus isolates and strains, 72 h
Procedure, shortened: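 BVDV titers from treated infected cultures were determined by standard virus yield reduction assay in MDBK cells, and EC50 was derived.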

[3] = Metabolic stability in mouse liver microsomes assessed as compound remaining at 2 uM after 60 mins in presence of NADPH; assay type: ADME, Microsome; details: read-out: Stability
Procedure, shortened: (§1)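 Liver microsomes at 0.5mg/ml incubated at 37°C with test compound at 2μM in the presence of 1mM NADPH. Percent of parent compound remaining measured at 60 min. Run by a contract lab.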

[4] = Metabolic stability in human liver microsomes assessed as compound remaining at 2 uM after 60 mins in presence of NADPH; assay type: ADME, Microsome; details: read-out: Stability; procedure, shortened: as §1
[5] = Metabolic stability in rat liver microsomes assessed as compound remaining at 2 uM after 60 mins in presence of NADPH; assay type: ADME, Microsome; details: read-out: Stability; procedure, shortened: as §1
[6] = system: Tacaribe virus; experiment: Antiviral activity against Tacaribe virus infected in human Huh7.5 cells assessed as reduction in viral yield after 3 days by neutral-red staining-based microscopic analysis; assay type: functional, organism-based; details: Mammarenavirus tacaribeense, Huh-7, 72 h
Procedure, shortened: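 Huh7 cells infected with Tacaribe virus at MOI 0.01. Compounds were added immediately after virus incubation at 0.01 to 100 μM. Progeny titers were determined by standard virus yield reduction assay in Vero cells, and EC50 was derived.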

[7] = Cytotoxicity against human Huh7.5 cells by MTT assay; assay type: cell-based, Huh-7

SMILES | CC50 [1] [µM] | pEC50 [2] | remaining at 1 h, 2 µM [3] [%] | remaining at 1 h, 2 µM [4] [%] | remaining at 1 h, 2 µM [5] [%] | pEC50 [6] | CC50 [7] [µM]
O=C1OC[C@H](c2ccccc2)N1CCCCCCN1C[C@H](O)[C@@H](O)[C@H](O)[C@H]1CO | > 500 | 6.10 | – | – | – | – | –
CC(C)(C)C(=O)N(CCCCCCN1C[C@H](O)[C@@H](O)[C@H](O)[C@H]1CO)c1ccc(F)cc1F | – | – | 55.3 | 36.1 | 21.6 | – | –
O=C1OC[C@@H](c2ccccc2)N1CCCCCCN1C[C@H](O)[C@@H](O)[C@H](O)[C@H]1CO | > 500 | 5.46 | – | – | – | – | –
NC(=O)N(CCCCCCN1C[C@H](O)[C@@H](O)[C@H](O)[C@H]1CO)C1CCCCC1 | > 500 | 4.85 | – | – | – | 4.00 | > 500
O=C(c1ccccc1)N(CCCCCCN1C[C@H](O)[C@@H](O)[C@H](O)[C@H]1CO)C1CCCCC1 | > 500 | 6.49 | 97.4 | 82.6 | 77.4 | 6.22 | > 500
CC(C)(C)S(=O)(=O)N(CCCCCCN1C[C@H](O)[C@@H](O)[C@H](O)[C@H]1CO)C1CCCCC1 | > 500 | 6.51 | 65.4 | 50.2 | 12.1 | 6.40 | > 500
CC(C)(C)C(=O)N(CCCCCCN1C[C@H](O)[C@@H](O)[C@H](O)[C@H]1CO)C1CCCCC1 | > 500 | – | 58.6 | 41.6 | 26.9 | – | –
CS(=O)(=O)N(CCCCCCN1C[C@H](O)[C@@H](O)[C@H](O)[C@H]1CO)C1CCCCC1 | > 500 | 6.70 | 86.9 | 95.5 | 65.7 | 6.15 | > 500
CC(C)(C)NC(=O)N(CCCCCCN1C[C@H](O)[C@@H](O)[C@H](O)[C@H]1CO)C1CCCCC1 | > 500 | 6.60 | 87.6 | 93.6 | 92.8 | 6.13 | > 500
CC(C)OP(=O)(OC(C)C)N(CCCCCCN1C[C@H](O)[C@@H](O)[C@H](O)[C@H]1CO)C1CCCCC1 | > 500 | 5.47 | – | – | – | 6.52 | 310
CCCNC(=O)N(CCCCCCN1C[C@H](O)[C@@H](O)[C@H](O)[C@H]1CO)C1CCCCC1 | > 500 | 4.80 | – | – | – | 4.60 | > 500
O=C(c1cc(F)c(F)cc1F)N(CCCCCCN1C[C@H](O)[C@@H](O)[C@H](O)[C@H]1CO)C1CCCCC1 | > 500 | 6.57 | – | – | – | 6.22 | > 500
O=c1oc2ccccc2n1CCCCCCN1C[C@H](O)[C@@H](O)[C@H](O)[C@H]1CO | > 500 | 6.40 | 86.7 | 101 | 86.9 | 6.40 | > 500
O=S(=O)(c1ccccc1)N(CCCCCCN1C[C@H](O)[C@@H](O)[C@H](O)[C@H]1CO)C1CCCCC1 | 200 | 6.30 | 42.8 | 13 | 3.83 | 5.80 | 280

Source: ChEMBL document CHEMBL2401641, “Design and synthesis of N-alkyldeoxynojirimycin derivatives with improved metabolic stability as inhibitors of BVDV and Tacaribe virus” (Bioorg Med Chem Lett, 2013)
